Data on four compounds can be found in ChEMBL document CHEMBL1828628, “Discovery of a tetrahydroisoquinoline-based hydroxamic acid derivative (ZYJ-34c) as histone deacetylase inhibitor with potent oral antitumor activities” (J Med Chem, 2011).

One series deals with H22. Kind of series: Antitumor activity against mouse H22 cells xenografted in Kunming mouse assessed as reduction of pulmonary metastatic nodes in lungs at 90 mg/kg, po qd for 14 days. It counts as functional, organism-based. Further details: dose 90 mg/kg.
The target of series [1] is 72 kDa type IV collagenase (Homo sapiens) (UniProt P08253). In words: Inhibition of MMP2.
In series [2] the test system is MDA-MB-231. In words: Cell cycle arrest in human MDA-MB-231 cells assessed as accumulation at G2 phase at 5 uM after 48 hrs using propidium iodide staining by flow cytometric analysis. It counts as functional, cell-based. The essentials: (§1)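 MDA-MB-231 cells were seeded at 4 × 10^5 per well and incubated overnight, then treated for 48 h. Cells were fixed overnight in 70% ethanol phosphate buffer and washed twice with PBS. They were treated with DNase-free RNase A (1 mg/mL) for 30 min, then stained with propidium iodide for 30 min in the dark at room temperature. DNA content was read by FACScan flow cytometry.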
In general terms: In flow cytometry, cells or beads pass a laser one at a time.

For series [3], the system named is MDA-MB-231. Kind of series: Cell cycle arrest in human MDA-MB-231 cells assessed as accumulation at G1 phase at 1 uM after 48 hrs using propidium iodide staining by flow cytometric analysis. It counts as functional, cell-based. In a few lines:
as §1

For series [4], the system named is Mus musculus. In words: Toxicity in mouse H22 cells xenografted Kunming mouse assessed as change in body weight at 90 mg/kg, po qd for 19 days. It counts as organism-based. Further details: dose 90 mg/kg, route oral. Particulars: in vivo, 456 h.
For series [5], the system named is MDA-MB-231. Kind of series: Antitumor activity against human MDA-MB-231 cells xenografted in BALB/c nu mouse assessed as tumor growth inhibition at 90 mg/kg, ip qd for 19 days relative to control. It counts as functional. Particulars: route intraperitoneal; for inhibition in vivo at 90 mg/kg: Mus musculus, MDA-MB-231, ip, 456 h, read-out: TGI. Background: A xenograft is tissue or cells of one species grown in another, often human tumour cells in immunodeficient mice.

Series [6] relates to Mus musculus. Kind of series: Toxicity in mouse H22 cells xenografted Kunming mouse assessed as signs of organ toxicity at 90 mg/kg, po qd for 19 days. It counts as organism-based. Further details: dose 90 mg/kg, route oral. Particulars: in vivo, 456 h.
The target of series [7] is Aminopeptidase N (Homo sapiens) (UniProt P15144). In words: Inhibition of aminopeptidase N.
Series [8] relates to Mus musculus. Kind of series: Toxicity in human MDA-MB-231 cells xenografted BALB/c nu mouse assessed as change in body weight at 90 mg/kg, ip qd for 19 days. It counts as organism-based. Details: dose 90 mg/kg, route intraperitoneal. Particulars: in vivo, 456 h. The essentials: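 Female BALB/c-nu mice, 5–6 weeks old, bearing subcutaneous right-flank xenografts. Mice were randomized 6 per group at about 100 mm3 tumor size. Dosing was oral or intraperitoneal for 19 days; controls received an equal volume of PBS containing DMSO. Body weight was monitored regularly during treatment, and tumors were measured by caliper every three days.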

Active and inactive are the calls of the source. No cut-off for these calls is given here.

72 kDa type IV collagenase (Homo sapiens), sequence (P08253 110-660 limits assumed): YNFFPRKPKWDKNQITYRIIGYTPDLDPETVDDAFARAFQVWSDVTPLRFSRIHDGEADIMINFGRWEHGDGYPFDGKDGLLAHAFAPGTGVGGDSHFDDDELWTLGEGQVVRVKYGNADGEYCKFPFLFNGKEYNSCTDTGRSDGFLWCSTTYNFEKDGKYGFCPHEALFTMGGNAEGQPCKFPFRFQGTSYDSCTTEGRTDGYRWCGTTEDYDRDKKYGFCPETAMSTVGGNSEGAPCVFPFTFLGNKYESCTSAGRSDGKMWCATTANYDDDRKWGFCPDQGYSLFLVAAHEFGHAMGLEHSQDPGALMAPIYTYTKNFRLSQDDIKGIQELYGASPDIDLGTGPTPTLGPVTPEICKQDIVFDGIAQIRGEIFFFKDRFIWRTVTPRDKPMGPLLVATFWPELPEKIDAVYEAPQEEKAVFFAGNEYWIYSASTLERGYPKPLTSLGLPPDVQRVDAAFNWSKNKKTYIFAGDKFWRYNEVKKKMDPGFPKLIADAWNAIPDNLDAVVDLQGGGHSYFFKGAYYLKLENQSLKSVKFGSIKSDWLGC
Aminopeptidase N (Homo sapiens), sequence (P15144 whole entry): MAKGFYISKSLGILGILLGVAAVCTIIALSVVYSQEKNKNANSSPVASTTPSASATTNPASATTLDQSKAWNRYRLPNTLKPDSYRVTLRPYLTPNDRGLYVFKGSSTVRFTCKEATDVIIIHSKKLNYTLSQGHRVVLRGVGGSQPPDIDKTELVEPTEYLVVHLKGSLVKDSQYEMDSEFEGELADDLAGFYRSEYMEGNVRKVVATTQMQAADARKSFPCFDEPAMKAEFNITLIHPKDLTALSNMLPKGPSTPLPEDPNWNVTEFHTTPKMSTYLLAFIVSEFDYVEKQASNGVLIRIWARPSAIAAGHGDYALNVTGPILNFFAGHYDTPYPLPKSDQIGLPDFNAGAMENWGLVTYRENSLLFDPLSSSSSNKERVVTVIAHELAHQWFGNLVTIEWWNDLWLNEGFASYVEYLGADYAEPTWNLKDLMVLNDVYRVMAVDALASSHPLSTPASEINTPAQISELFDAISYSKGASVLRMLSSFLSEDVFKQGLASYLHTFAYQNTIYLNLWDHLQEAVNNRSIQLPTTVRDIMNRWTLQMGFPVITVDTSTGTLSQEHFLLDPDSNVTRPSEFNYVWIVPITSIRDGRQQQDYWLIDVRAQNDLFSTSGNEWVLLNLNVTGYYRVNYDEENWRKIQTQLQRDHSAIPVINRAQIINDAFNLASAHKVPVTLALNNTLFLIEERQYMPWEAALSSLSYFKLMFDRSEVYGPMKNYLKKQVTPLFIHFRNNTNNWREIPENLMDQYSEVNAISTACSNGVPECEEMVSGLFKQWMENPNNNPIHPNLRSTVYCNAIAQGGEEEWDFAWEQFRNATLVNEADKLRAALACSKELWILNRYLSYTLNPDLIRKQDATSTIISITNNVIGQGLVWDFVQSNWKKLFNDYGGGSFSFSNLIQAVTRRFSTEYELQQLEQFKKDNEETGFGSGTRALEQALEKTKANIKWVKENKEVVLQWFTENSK

In the case of `O=C(CCCCCCC(=O)Nc1ccccc1)NO`, the outcome with H22 was inactive. The inhibition entry in series [1] was “inactive”. The outcome in the series with MDA-MB-231 [2] and in the series with MDA-MB-231 [3] was Active.
As for `CC[C@H](C)[C@@H](CN1Cc2cc(OCC(=O)NO)ccc2C[C@H]1C(=O)Nc1ccc(OC)cc1)NC(=O)OC(C)(C)C`, the Activity result with Mus musculus [4], in the series on Mus musculus [6] and in the series with Mus musculus [8] was “Non-toxic” in each case. Besides, in the series on H22, the result was Active. For the same compound, the inhibition entry in series [1] was “inactive”. In the series with MDA-MB-231 [5], the inhibition in vivo at 90 mg/kg was determined as 55%. Also, the T/C in the series on MDA-MB-231 [5] amounted to 47%. Further, in [7], the inhibition result is “Active”.
For `CC[C@H](C)[C@@H](CN1Cc2cc(OCC(=O)NO)ccc2C[C@H]1C(=O)Nc1ccc(OC)cc1)NC(=O)CC(C)(C)C`, the Activity entry in the series with Mus musculus [4], in the series with Mus musculus [6] and with Mus musculus [8] was “Non-toxic” in each case. Moreover, the result in the series on H22 was Active. Moreover, in series [1], the inhibition result was “inactive”. The inhibition in vivo at 90 mg/kg with MDA-MB-231 [5] is -9%. In addition, the T/C with MDA-MB-231 [5] was determined as 87%. For the same compound, in series [7], the inhibition entry is “Active”.
Regarding `CC[C@H](C)[C@H](NC(=O)OC(C)(C)C)C(=O)N1Cc2cc(OCC(=O)NO)ccc2C[C@H]1C(=O)Nc1ccc(OC)cc1`, the Activity entry with Mus musculus [4], in the series with Mus musculus [6] and in the series on Mus musculus [8] was “Non-toxic” throughout. The outcome with H22 was Active. Further, the inhibition entry in series [1] is “inactive”. Besides, in the series with MDA-MB-231 [5], the inhibition in vivo at 90 mg/kg amounted to 40%. Further, in the series on MDA-MB-231 [5], the T/C is 63%. The inhibition result in series [7] is “Active”.

Usually T/C stands for the result in the treated group divided by that in the control group, in per cent.
